According to ChEMBL document CHEMBL3603753, “Carbamoyl Triazoles, Known Serine Protease Inhibitors, Are a Potent New Class of Antimalarials” (J Med Chem, 2015):
pIC50: −log10 of the molar value. ≈ marks a conversion by molar mass, not a printed value. Calls of active or inactive are those of the source. No cut-off for these calls is given here.

What was measured:
[1] = tested on: Plasmodium falciparum; assay: Antimalarial activity against Plasmodium falciparum 3D7 infected in erythrocytes incubated for 48 hrs by [3H]hypoxanthine incorporation assay; type: functional, organism-based
[2] = tested on: Liver microsome; assay: Intrinsic clearance in human liver microsomes; type: ADME
[3] = Half life in human liver microsomes; type: ADME
[4] = Half life in mouse liver microsomes; type: ADME
[5] = target: Acetylcholinesterase (Homo sapiens, UniProt P22303); assay: Inhibition of human AChE
[6] = target: T1, Subtilisin-like protease 1 (Plasmodium falciparum, UniProt O61142); assay: Inhibition of Plasmodium falciparum recombinant SUB1 using SERA4st1F-6R12 substrate incubated for 55 mins by fluorescence spectrophotometry
T1 sequence (O61142 whole entry): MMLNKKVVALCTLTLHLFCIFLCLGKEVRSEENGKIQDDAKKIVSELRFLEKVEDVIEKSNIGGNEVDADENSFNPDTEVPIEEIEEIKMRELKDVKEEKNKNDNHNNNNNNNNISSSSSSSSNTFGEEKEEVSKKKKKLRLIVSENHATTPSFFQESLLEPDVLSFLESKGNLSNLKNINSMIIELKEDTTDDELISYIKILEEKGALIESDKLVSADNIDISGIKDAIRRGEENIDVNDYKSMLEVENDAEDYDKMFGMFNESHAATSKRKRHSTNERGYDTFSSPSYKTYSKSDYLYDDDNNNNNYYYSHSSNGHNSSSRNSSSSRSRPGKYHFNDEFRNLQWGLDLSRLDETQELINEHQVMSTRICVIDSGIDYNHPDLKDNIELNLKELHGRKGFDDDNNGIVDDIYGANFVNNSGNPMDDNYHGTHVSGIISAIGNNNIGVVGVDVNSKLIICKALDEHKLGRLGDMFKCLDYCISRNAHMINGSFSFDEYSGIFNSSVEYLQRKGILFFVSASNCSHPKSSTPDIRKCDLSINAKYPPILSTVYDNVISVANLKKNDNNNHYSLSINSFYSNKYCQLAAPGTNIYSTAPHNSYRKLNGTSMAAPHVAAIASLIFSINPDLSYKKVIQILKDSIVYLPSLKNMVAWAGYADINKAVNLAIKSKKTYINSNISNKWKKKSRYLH

[7] = tested on: Plasmodium falciparum; assay: Antimalarial activity against Plasmodium falciparum 3D7 infected in erythrocytes incubated for 72 hrs by [3H]hypoxanthine incorporation assay; type: functional, organism-based
[8] = tested on: Plasmodium falciparum; assay: Antimalarial activity against Plasmodium falciparum infected in erythrocytes assessed as young trophozoites level at 10 times antimalarial IC50 level incubated for 24 and 48 hrs by Giemsa staining based microsocpy
[9] = Inhibition of CYP3A (unknown origin) by 4VG metabolism assay; type: ADME, Homo sapiens
[10] = target: Voltage-gated inwardly rectifying potassium channel KCNH2 (Homo sapiens, UniProt Q12809); assay: Inhibition of human ERG by QPatch assay
[11] = tested on: Blood; assay: Stability in CD1 mouse blood at 10 mM after 0.5 to 2 hrs by UPLC-MS/MS method; type: ADME, tissue-based; conditions: 10000 µM
[12] = tested on: HepG2; assay: Cytotoxicity against human HepG2 cells; type: cell-based
[13] = tested on: Plasmodium falciparum; assay: Antimalarial activity against Plasmodium falciparum assessed as parasite reduction ratio at 10 times antimalarial IC50 level over 48 hrs; type: functional
Method in brief: (§1)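 Parasite reduction ratio assay on P. falciparum with compound at 10× its Pf IC₅₀. Viable parasite decrease is followed over one life cycle (48 h), giving log₁₀ PRR and the time needed to kill 99.9% of parasites (PCT99.9%).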

[14] = tested on: Plasma; assay: Stability in CD1 mouse plasma at 10 mM after 0.5 to 2 hrs by UPLC-MS/MS method; type: ADME, cell-free; conditions: 10000 µM
[15] = tested on: Plasmodium falciparum; assay: Antimalarial activity against Plasmodium falciparum 3D7 infected in erythrocytes incubated for 24 hrs by [3H]hypoxanthine incorporation assay; type: functional, organism-based
[16] = target: Dipeptidyl peptidase 4 (Homo sapiens, UniProt P27487); assay: Inhibition of DPP4 (unknown origin)
[17] = Inhibition of CYP3A (unknown origin) by 4VR metabolism assay; type: ADME, Homo sapiens
[18] = tested on: Plasma; assay: Stability in CD1 mouse plasma at 10 mM in presence of serine protease inhibitor PMSF after 0.5 to 2 hrs by UPLC-MS/MS method; type: ADME, cell-free; conditions: 10000 µM
[19] = Kinetic solubility of the compound by chemoluminescent nitrogen detection kinetic solubility assay; type: physicochemical; conditions: read-out: Kinetic_solubility
[20] = tested on: Plasmodium falciparum; assay: Antimalarial activity against Plasmodium falciparum assessed as time duration for 99.9% parasite killing at 10 times antimalarial IC50 level over 48 hrs; type: functional; method in brief: as §1
[21] = tested on: Plasmodium berghei; assay: Antimalarial activity against Plasmodium berghei infected in orally dosed mouse model of malaria infection; type: functional; conditions: po
Method in brief: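 Mice infected with P. berghei; compound given orally (p.o.) as 2 doses of 50 mg kg⁻¹.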

[22] = Passive permeability by PAMPA method; type: ADME; conditions: read-out: permeability
[23] = target: Albumin (Homo sapiens, UniProt P02768); assay: Binding affinity to HSA; type: ADME; conditions: human serum albumin (HSA), read-out: PB (converted)
Sequence of Albumin (P02768 whole entry): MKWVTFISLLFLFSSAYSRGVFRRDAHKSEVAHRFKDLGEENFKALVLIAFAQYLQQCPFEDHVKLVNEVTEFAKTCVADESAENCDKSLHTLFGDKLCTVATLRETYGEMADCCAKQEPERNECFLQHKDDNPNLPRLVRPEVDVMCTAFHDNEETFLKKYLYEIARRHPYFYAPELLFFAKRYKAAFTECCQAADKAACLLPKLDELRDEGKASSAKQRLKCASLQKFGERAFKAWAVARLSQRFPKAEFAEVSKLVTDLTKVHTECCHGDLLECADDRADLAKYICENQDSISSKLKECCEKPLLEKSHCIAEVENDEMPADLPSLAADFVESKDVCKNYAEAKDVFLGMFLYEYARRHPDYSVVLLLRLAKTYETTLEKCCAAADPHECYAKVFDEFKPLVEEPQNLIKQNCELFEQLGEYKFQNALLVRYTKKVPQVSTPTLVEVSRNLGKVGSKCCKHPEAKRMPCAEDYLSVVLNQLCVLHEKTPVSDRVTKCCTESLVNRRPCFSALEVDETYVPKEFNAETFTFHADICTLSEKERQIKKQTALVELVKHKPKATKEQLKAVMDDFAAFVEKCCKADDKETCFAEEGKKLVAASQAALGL

Sequence of Acetylcholinesterase (P22303 whole entry): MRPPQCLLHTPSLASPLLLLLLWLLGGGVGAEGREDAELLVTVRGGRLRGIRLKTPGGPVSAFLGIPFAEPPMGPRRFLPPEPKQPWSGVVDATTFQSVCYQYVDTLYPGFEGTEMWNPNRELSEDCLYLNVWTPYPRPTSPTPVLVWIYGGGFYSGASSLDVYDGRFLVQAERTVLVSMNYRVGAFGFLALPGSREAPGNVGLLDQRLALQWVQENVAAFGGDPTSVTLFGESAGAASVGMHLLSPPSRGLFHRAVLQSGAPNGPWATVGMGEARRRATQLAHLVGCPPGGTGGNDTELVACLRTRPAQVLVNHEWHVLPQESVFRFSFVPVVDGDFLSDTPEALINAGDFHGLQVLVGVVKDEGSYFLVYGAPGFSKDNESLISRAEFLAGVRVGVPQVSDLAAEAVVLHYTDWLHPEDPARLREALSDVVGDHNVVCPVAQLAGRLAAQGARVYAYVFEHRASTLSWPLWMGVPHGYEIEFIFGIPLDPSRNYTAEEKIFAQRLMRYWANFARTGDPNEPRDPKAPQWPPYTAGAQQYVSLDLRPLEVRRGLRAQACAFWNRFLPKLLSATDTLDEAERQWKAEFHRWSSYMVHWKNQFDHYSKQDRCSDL
Sequence of Voltage-gated inwardly rectifying potassium channel KCNH2 (Q12809 whole entry): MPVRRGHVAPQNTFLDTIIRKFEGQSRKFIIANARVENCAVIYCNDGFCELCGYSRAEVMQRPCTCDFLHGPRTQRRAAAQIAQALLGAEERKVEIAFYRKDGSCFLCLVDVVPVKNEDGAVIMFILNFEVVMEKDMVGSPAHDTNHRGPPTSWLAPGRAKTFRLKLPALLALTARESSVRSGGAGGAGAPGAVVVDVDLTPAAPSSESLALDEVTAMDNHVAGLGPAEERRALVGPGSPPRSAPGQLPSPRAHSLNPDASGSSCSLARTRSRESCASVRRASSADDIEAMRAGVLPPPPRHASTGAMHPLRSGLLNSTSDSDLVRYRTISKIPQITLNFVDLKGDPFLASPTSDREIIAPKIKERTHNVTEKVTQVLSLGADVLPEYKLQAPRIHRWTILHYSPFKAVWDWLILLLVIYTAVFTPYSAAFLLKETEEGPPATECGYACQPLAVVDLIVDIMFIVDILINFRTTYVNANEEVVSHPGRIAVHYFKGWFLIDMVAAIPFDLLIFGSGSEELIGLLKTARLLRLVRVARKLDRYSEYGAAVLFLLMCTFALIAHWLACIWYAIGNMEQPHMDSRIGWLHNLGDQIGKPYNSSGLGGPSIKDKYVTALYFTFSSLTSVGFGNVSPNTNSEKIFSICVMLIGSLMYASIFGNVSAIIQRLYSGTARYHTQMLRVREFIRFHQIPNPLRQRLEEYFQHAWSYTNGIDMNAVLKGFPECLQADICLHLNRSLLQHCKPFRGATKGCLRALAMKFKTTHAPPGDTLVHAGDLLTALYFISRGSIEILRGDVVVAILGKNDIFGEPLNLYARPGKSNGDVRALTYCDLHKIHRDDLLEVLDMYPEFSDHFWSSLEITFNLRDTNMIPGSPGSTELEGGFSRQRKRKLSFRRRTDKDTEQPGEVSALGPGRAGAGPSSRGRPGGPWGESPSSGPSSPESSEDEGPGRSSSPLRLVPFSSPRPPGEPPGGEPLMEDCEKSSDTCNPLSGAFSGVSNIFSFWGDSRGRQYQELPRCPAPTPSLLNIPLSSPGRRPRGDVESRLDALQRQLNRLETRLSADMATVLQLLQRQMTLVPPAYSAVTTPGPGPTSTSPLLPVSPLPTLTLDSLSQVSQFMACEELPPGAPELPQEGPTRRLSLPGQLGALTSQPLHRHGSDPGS
Sequence of Dipeptidyl peptidase 4 (P27487 whole entry): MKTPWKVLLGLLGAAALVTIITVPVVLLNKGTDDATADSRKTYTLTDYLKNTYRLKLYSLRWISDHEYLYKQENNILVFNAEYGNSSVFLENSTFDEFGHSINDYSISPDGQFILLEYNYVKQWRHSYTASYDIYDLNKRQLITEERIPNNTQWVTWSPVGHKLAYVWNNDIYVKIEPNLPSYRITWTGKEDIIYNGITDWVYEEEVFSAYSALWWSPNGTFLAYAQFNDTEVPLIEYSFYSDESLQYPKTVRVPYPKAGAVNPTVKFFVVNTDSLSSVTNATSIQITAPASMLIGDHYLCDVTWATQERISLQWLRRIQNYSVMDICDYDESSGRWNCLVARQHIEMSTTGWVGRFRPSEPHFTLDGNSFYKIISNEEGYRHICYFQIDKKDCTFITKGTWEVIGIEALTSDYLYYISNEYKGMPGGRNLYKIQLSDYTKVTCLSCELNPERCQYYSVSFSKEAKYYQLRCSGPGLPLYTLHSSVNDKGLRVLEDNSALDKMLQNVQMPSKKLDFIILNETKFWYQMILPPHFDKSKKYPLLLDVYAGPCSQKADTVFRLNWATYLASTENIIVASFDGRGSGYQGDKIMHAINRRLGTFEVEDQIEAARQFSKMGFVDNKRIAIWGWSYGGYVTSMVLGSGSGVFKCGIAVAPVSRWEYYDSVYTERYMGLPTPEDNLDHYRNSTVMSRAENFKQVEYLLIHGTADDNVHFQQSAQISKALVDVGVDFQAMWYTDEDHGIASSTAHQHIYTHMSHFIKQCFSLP

CN(C)C(=O)n1cnc(S[C@@H]2C[C@H]3CC[C@@H]2C3)n1
pIC50 [1]: 6.85

CN(C(=O)n1cnc(S[C@@H]2C[C@H]3CC[C@@H]2C3)n1)c1ccccc1
pIC50 [1]: < 5.30

CN(Cc1ccccc1Cl)C(=O)n1cnc(S(=O)(=O)[C@@H]2C[C@H]3CC[C@@H]2C3)n1
pIC50 [1]: 6.14

COc1ccc(CN(C)C(=O)n2cnc(S(=O)(=O)[C@@H]3C[C@H]4CC[C@@H]3C4)n2)c(OC)c1
pIC50 [1]: 7.52

Cc1nc(S(=O)(=O)[C@@H]2C[C@H]3CC[C@@H]2C3)nn1C(=O)N(C)C(C)C
pIC50 [1]: < 5.40

O=C(N1CCCC1)n1cnc(S[C@@H]2C[C@H]3CC[C@@H]2C3)n1
Intrinsic clearance [2]: 1.5 mL/min/g | pIC50 [1]: 6.75 | half-life [3]: > 30 min | half-life [4]: < 5 min

CSc1nc(-c2ccc(OC(F)(F)F)cc2)nn1C(=O)N(C)c1ccccc1
pIC50 [5]: < 1.30

CN(Cc1ccc(C(F)(F)F)cc1)C(=O)n1cnc(S(=O)(=O)[C@@H]2C[C@H]3CC[C@@H]2C3)n1
pIC50 [1]: 6.26

O=C(N1CCCC1)n1cnc(SCc2ccccc2)n1
pIC50 [1]: 5.84

O=C(N1CCCC1)n1cnc(S(=O)(=O)Cc2ccccc2)n1
pIC50 [1]: 6.38 | IC50 [6]: Not Active

O=C(N1CCCCC1)n1cnc(S(=O)(=O)[C@@H]2C[C@H]3CC[C@@H]2C3)n1
pIC50 [1]: 6.20

CCN(CC)C(=O)n1cnc(S(=O)(=O)[C@@H]2C[C@H]3CC[C@@H]2C3)n1
pIC50 [1]: 6.23

CN(Cc1cccnc1)C(=O)n1cnc(S(=O)(=O)[C@@H]2C[C@H]3CC[C@@H]2C3)n1
pIC50 [1]: 7.07

CSc1nc(-c2ccc(OC(F)(F)F)cc2)nn1C(=O)N(C)C
pIC50 [5]: 3.70

CC(C)N(C)C(=O)n1cnc(S(=O)(=O)c2ccc(Cl)cc2)n1
pIC50 [1]: 7.72

CN(Cc1cccc(C(F)(F)F)c1)C(=O)n1cnc(S(=O)(=O)[C@@H]2C[C@H]3CC[C@@H]2C3)n1
pIC50 [1]: 5.73

CN(C(=O)n1cnc(S(=O)(=O)[C@@H]2C[C@H]3CC[C@@H]2C3)n1)c1ccccc1
pIC50 [1]: 5.57 | pIC50 [7]: 5.57

CN(Cc1ccc(F)cc1)C(=O)n1cnc(S(=O)(=O)[C@@H]2C[C@H]3CC[C@@H]2C3)n1
pIC50 [1]: 6.71

CCN(C)C(=O)n1cnc(Sc2c(C)cc(C)cc2C)n1
pIC50 [1]: 5.72

CN(Cc1cccc(F)c1)C(=O)n1cnc(S(=O)(=O)[C@@H]2C[C@H]3CC[C@@H]2C3)n1
pIC50 [1]: 6.43

O=C(N1CCc2ccccc2C1)n1cnc(S(=O)(=O)[C@@H]2C[C@H]3CC[C@@H]2C3)n1
pIC50 [1]: < 5.30

O=C1C(O)=C([C@H]2CC[C@H](c3ccc(Cl)cc3)CC2)C(=O)c2ccccc21 [ATOVAQUONE]
pIC50 [1]: 9.00 | Activity [8]: Active | pIC50 [7]: 9.52

CCN(C)C(=O)n1cnc(S(=O)(=O)c2c(C)cc(C)cc2C)n1
pIC50 [1]: 6.79

CN(C)C(=O)n1cnc(S(=O)(=O)c2ccc(Cl)cc2)n1
pIC50 [1]: 6.24

CC(C)N(C)C(=O)n1cnc(S[C@@H]2C[C@H]3CC[C@@H]2C3)n1
pIC50 [1]: 7.15 | IC50 [6]: Not Active

CC(C)N(C(=O)n1cnc(S(=O)(=O)[C@@H]2C[C@H]3CC[C@@H]2C3)n1)C(C)C
pIC50 [1]: < 5.30 | pIC50 [7]: < 5.30

CC(C)N(C)C(=O)n1cnc(S(=O)(=O)C2CCCCC2)n1
pIC50 [1]: 7.55

CC(C)N(C(=O)n1cnc(S[C@@H]2C[C@H]3CC[C@@H]2C3)n1)C(C)C
Intrinsic clearance [2]: 3.1 mL/min/g | pIC50 [1]: 5.85 | half-life [3]: 22.3 min | pIC50 [7]: 6.27 | half-life [4]: < 5 min | IC50 [6]: Not Active

COc1ccc(CN(C(=O)n2cnc(S(=O)(=O)[C@@H]3C[C@H]4CC[C@@H]3C4)n2)C(C)C)cc1
pIC50 [1]: 6.08

CN(Cc1cccc(Cl)c1)C(=O)n1cnc(S(=O)(=O)[C@@H]2C[C@H]3CC[C@@H]2C3)n1
pIC50 [1]: 6.51

CN(C(=O)n1cnc(S(=O)(=O)[C@@H]2C[C@H]3CC[C@@H]2C3)n1)C(C)(C)C
pIC50 [1]: < 5.30

CCN(C)C(=O)n1cnc(S(=O)(=O)[C@@H]2C[C@H]3CC[C@@H]2C3)n1
pIC50 [1]: 7.03

CCN(CC)C(=O)n1cnc(S[C@@H]2C[C@H]3CC[C@@H]2C3)n1
pIC50 [1]: 5.65

CN(Cc1ccc(S(C)(=O)=O)cc1)C(=O)n1cnc(S(=O)(=O)[C@@H]2C[C@H]3CC[C@@H]2C3)n1
pIC50 [1]: 6.54

CN(Cc1ccc(Cl)cc1)C(=O)n1cnc(S(=O)(=O)[C@@H]2C[C@H]3CC[C@@H]2C3)n1
pIC50 [1]: 6.22

O=C(N1CCCC1)n1cnc(S(=O)(=O)[C@@H]2C[C@H]3CC[C@@H]2C3)n1
Intrinsic clearance [2]: 1 mL/min/g | pIC50 [1]: 7.08 | half-life [3]: > 30 min | pIC50 [7]: 7.43 | half-life [4]: < 5 min

CN(C)C(=O)n1cnc(S(=O)(=O)[C@@H]2C[C@H]3CC[C@@H]2C3)n1
pIC50 [1]: 7.33

CC(C)N(C)C(=O)n1cnc(S(=O)(=O)C2CC3CCC2C3)n1 (centres undefined)
pIC50 [9]: < 4.30 | Intrinsic clearance [2]: 1.6 mL/min/g | inhibition (INH) [10]: Not Active | pIC50 [1]: 7.80 | Stability [11]: Unstable | pIC50 [12]: < 4.00 | half-life [3]: > 30 min | log(ratio) [13]: 3.1 | Stability [14]: Unstable | pIC50 [15]: 7.31 | Activity [8]: Active | pIC50 [16]: 8.05 | pIC50 [17]: 4.50 | Stability [18]: Stable | solubility kinetic [19]: ≥ 500 µM | pIC50 [7]: 7.55 | Time [20]: 48 h | half-life [4]: 3.8 min | IC50 [6]: Not Active | ED50 [21]: > 50 mg/kg | Papp [22]: > 30 ×10⁻⁶ cm/s | fraction unbound [23]: 0.42

CC(=O)c1ccc(CN(C)C(=O)n2cnc(S(=O)(=O)[C@@H]3C[C@H]4CC[C@@H]3C4)n2)cc1
pIC50 [1]: 7.30

CN(Cc1ccccc1C(F)(F)F)C(=O)n1cnc(S(=O)(=O)[C@@H]2C[C@H]3CC[C@@H]2C3)n1
pIC50 [1]: 5.90

CC(C)N(C)C(=O)n1cnc(S(=O)(=O)C2C3CC4CC(C3)CC2C4)n1 (centres undefined)
pIC50 [1]: 8.10

CCCN(C)C(=O)n1cnc(S(=O)(=O)[C@@H]2C[C@H]3CC[C@@H]2C3)n1
pIC50 [1]: 6.84

COc1cccc(CN(C)C(=O)n2cnc(S(=O)(=O)[C@@H]3C[C@H]4CC[C@@H]3C4)n2)c1
pIC50 [1]: 7.44

CN(Cc1ccc(C(C)(C)C)cc1)C(=O)n1cnc(S(=O)(=O)[C@@H]2C[C@H]3CC[C@@H]2C3)n1
pIC50 [1]: 7.80 | pIC50 [12]: 4.12 | solubility kinetic [19]: 28 µM (≈ 12.1 µg/mL) | half-life [4]: 9 min

CN(Cc1cccc(C#N)c1)C(=O)n1cnc(S(=O)(=O)[C@@H]2C[C@H]3CC[C@@H]2C3)n1
pIC50 [1]: 5.46

CN(Cc1ccccc1F)C(=O)n1cnc(S(=O)(=O)[C@@H]2C[C@H]3CC[C@@H]2C3)n1
pIC50 [1]: 6.74

CN(Cc1ccccc1)C(=O)n1cnc(S(=O)(=O)[C@@H]2C[C@H]3CC[C@@H]2C3)n1
Intrinsic clearance [2]: 1.5 mL/min/g | pIC50 [1]: 6.59 | half-life [3]: > 30 min | pIC50 [7]: 6.42 | half-life [4]: 19.4 min

COc1ccc(CN(C(=O)n2cnc(S(=O)(=O)[C@@H]3C[C@H]4CC[C@@H]3C4)n2)C2CC2)cc1
pIC50 [1]: 5.99
